hERG rescue: compounds protecting human hERG from proarrhythmic drug block. AID 1511. Q12809. 310,000 tested, 0.51% active. CHO-hERG, FluxOR thallium flux, dofetilide IC70 present. activation (rescue from dofetilide block), less the hit threshold, % at 10 µM;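 active = activation above the mean of controls blocked by dofetilide plus 5 SD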;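 note: thallium influx through hERG after potassium depolarization seen as dye fluorescence rise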
KCNK3 inh: human KCNK3 channel inhibition, primary screen; AID 602410; 340,000 tested, 0.84% active; CHO-KCNK3 thallium flux, FluxOR fluorescence; stronger effect = lower value; B-score at 10 µM; O14649;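 active = B-score under library mean minus 4 SD, starting fluorescence ratio at most library mean plus 5 SD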;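 note: more negative B-score means stronger inhibition of thallium flux through KCNK3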
KCNQ1 block: inhibitors of human KCNQ1 potassium channel; 310,000 tested, 1.3% active; B-score at 10 µM; CHO-K1 KCNQ1, FluxOR thallium flux fluorescence; stronger effect = higher value;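 active = compounds whose thallium flux B-score, printed positive for inhibition, exceeds three library SD while starting fluorescence stays within three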;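 note: channel opened by potassium depolarization with thallium stimulus after 20 min compound exposure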
KCNK9 block: blocks the human KCNK9 two-pore domain potassium channel | Q9NPC2 | HEK293 KCNK9, FluxOR thallium flux fluorescence; stronger effect = lower value | B-score at 10 µM | 310,000 tested, 1.2% active;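 active = ratio B-score over 3 SD below the library mean, with starting fluorescence within 5 SD of its mean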;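 note: negative B-score means less thallium flux so channel inhibition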
KCNQ1 act: potentiates or activates the human KCNQ1 potassium channel; P51787; CHO-K1 KCNQ1, thallium flux FluxOR fluorescence; stronger effect = higher value; B-score at 10 µM; 310,000 tested, 0.35% active; AID 2648;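 active = fluorescence ratio B-score, a plate-corrected score, at least three library SD, with initial intensity B-score within 5 SD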
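System: CHO-K1 cells stably expressing KCNQ1 / Medium: assay buffer for compound exposure, DMSO matched across wells / Reagent: thallium- and potassium-containing depolarizing buffer / Compound: one concentration, matched DMSO / Incubation: 20 min compound pretreatment at room temperature / Measured by: kinetic FluxOR fluorescence, 10 s baseline plus 110 s post-stimulus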
Kir21 inh: blocks the mouse Kir2.1 inward-rectifier potassium channel; HEK293-Kir2.1, FluxOR thallium flux fluorescence; stronger effect = lower value; B-score at 10 µM; 310,000 tested, 0.85% active; AID 1672;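 active = fluorescence ratio B-score at or below minus 3 SD of library scores, with starting-brightness B-score within 2 SD, cut at about -4.2 in these data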;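 note: channel flux triggered by added potassium and thallium sulfate stimulus; B-score of peak minus minimum fluorescence over baseline after thallium stimulus; more negative B-score means stronger Kir2.1 block with less thallium influx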
KCNQ1 block val: confirmation of human KCNQ1 potassium channel inhibitors. inhibition, % at 10 µM. 1,600 tested, 93% active. shares compounds with KCNQ1 block. KCNQ1 cell line, FluxOR thallium flux fluorescence;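 active = primary screen active, with duplicate mean exceeding buffer control mean plus 3 SD of buffer wells, cut at about 28% in these data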;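 note: 0% = buffer control ratio and 100% = XE991 inhibitor control ratio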
CHO KCNQ1 ctr: KCNQ1 inhibitor counter-screen hit in parental CHO cells | shares compounds with KCNQ1 block | parental CHO-K1, FluxOR thallium flux fluorescence ratio; stronger effect = lower value; zero means no signal rise above baseline | fluorescence ratio (Tl flux) at 10 µM | 1,600 tested, 21% active | AID 588366;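 active = mean of duplicate thallium-flux fluorescence ratios in parental host cells more than 5 SD below the buffer control mean, cut at about 0.38 in these data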;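 note: ratio is peak minus minimum fluorescence divided by baseline fluorescence; actives read low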
KCNQ1 APC inh: blocks human KCNQ1 current in automated patch clamp | shares compounds with KCNQ1 block | KCNQ1-CHO cells | calls only at 10 µM | 490 tested, 20% active | AID 624120;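 active = KCNQ1 current drop exceeding 3 SD of negative control wells, seen in both duplicate runs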;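 note: steady state current during a 2 s step from -80 to +40 mV; negative values mean current inhibition and positive values mean potentiation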
KCNQ2 inh: selectivity of KCNQ1 inhibitors: inhibition of rat KCNQ2 channel; shares compounds with KCNQ1 block; KCNQ2 cells, FluxOR thallium flux fluorescence; 1,600 tested, 71% active; inhibition, % at 10 µM;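 active = mean percent inhibition of the KCNQ2 thallium signal more than 5 SD above the buffer-only control wells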;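 note: KCNQ2 expressed in CHO cells; 0% = buffer control wells and 100% = XE-991 inhibitor control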
KCNQ1-KCNE1 inh: KCNQ1 inhibitor that also blocks human KCNQ1/KCNE1 channel; shares compounds with KCNQ1 block; KCNQ1/KCNE1 cells, FluxOR thallium flux fluorescence; inhibition, % at 10 µM; 1,600 tested, 77% active; AID 652147;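 active = mean percent inhibition of duplicate wells above the buffer-only control mean plus 3 SD of those controls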;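 note: 0% = buffer only wells and 100% = XE-991 inhibitor control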
Target sequence (P51787 whole entry, looked up): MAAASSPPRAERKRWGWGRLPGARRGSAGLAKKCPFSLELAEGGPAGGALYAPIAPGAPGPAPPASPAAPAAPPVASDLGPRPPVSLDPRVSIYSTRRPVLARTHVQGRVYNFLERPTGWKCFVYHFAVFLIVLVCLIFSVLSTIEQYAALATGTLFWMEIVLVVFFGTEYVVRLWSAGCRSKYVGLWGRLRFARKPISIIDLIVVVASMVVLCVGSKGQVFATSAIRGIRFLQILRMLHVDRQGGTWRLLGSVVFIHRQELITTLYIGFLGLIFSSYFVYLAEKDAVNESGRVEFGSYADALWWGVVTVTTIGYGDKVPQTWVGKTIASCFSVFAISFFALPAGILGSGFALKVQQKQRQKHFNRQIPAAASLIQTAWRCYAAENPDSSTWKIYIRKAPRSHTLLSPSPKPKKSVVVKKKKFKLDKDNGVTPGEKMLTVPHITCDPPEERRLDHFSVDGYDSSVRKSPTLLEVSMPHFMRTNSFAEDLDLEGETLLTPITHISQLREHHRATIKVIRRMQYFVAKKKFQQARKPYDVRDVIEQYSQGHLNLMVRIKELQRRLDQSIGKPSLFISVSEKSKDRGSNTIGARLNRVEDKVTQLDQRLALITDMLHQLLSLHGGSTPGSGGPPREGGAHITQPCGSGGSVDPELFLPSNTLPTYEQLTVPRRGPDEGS
* hit, by the source's call; i = inactive; nt = no result shown; + = active, no number. A selection: hits, their analogues and other compounds. The true share with any hit is near 3.7%.

SMILES	hERG rescue	KCNK3 inh	KCNQ1 block	KCNK9 block	KCNQ1 act	Kir21 inh	KCNQ1 block val	CHO KCNQ1 ctr	KCNQ2 inh	KCNQ1-KCNE1 inh	others
Cc1ccc(C)c(C(=O)COC(=O)C(C)N2C(=O)C3C4CCC(C4)C3C2=O)c1 (configuration not stated)	-10.9	i	i	i	i	-0.81	nt	nt	nt	nt
Cc1nnsc1SCCNC(=O)Nc1ccc(Cl)cc1	-9.6	i	7*	i	i	0.34	67.0*	0.519	i	35.5%*
C=CC[C@@H]1C=C[C@H](O/N=C/[C@@H](NS(=O)(=O)c2ccc(C)cc2)[C@H](C)/C=C/CC(=O)OC)[C@@H](CO)O1	-4.8	nt	i	i	i	-0.09	nt	nt	nt	nt
CC(c1ccccc1)N1C(=O)c2ccc(C(=O)Nc3ccc(Br)cc3C(=O)O)cc2C1=O (configuration not stated)	-25.6	i	12*	i	i	-1.09	108.5*	0.419	i	132.5%*	KCNQ1 APC inh=i
CC(C)CN(C(=O)c1ccc(S(=O)(=O)N2CCOCC2)cc1)C1CCS(=O)(=O)C1 (configuration not stated)	-10.3	i	i	i	i	0.93	nt	nt	nt	nt
CCOC(=O)N(C)c1ccc(C(O)(C(F)(F)F)C(F)(F)F)cc1	-11.6	i	8*	i	i	0.42	73.5*	0.435	79.0%*	79.5%*
Cc1c(Cl)cccc1NC(=S)NCCc1ccc(Cl)cc1	-8.5	i	15*	i	i	-1.94	73.0*	0.556	79.0%*	51.0%*
O=C(Nc1ccccc1N1CCCC1)C1CCN(S(=O)(=O)c2cccc(C(F)(F)F)c2)CC1	-13.4	i	i	i	i	-0.07	nt	nt	nt	nt
FC(F)(F)c1ccccc1-n1ccnc1	nt	i	nt	nt	nt	nt	nt	nt	nt	nt
O=C(Oc1cccc(C(=S)N2CCCCC2)c1)c1ccccc1	-25.0	i	i	i	i	-0.37	nt	nt	nt	nt
CC(C)N1CCC2(CC1)N=C(c1ccc3c(c1)OCO3)CC(c1cc(Cl)ccc1O)N2 (configuration not stated)	-12.7	i	10*	i	i	-2.09	49.5*	0.412	106.3%*	37.5%*
COc1cc2ncc(S(=O)(=O)c3ccccc3)c(N3CCCC(C)C3)c2cc1OC (configuration not stated)	-22.4	i	11*	i	i	-2.4	151.5*	0.276*	164.0%*	+
CC(=O)Nc1ccc(S(=O)(=O)NC2(C(F)(F)F)N=C(c3ccccc3)NC2=O)cc1 (configuration not stated)	-4.9	i	i	i	i	-0.44	nt	nt	nt	nt
COc1ccccc1-c1cnn2c(NCCc3ccccc3)cc(C)nc12	-8.9	i	7*	i	i	-0.69	66.5*	0.407	75.0%*	119.0%*
COc1ccc(OCCNc2cc(N3CCOCC3)ccc2[N+](=O)[O-])cc1	-3.0	i	i	i	i	0.06	nt	nt	nt	nt
COCc1ccc(C(=O)N2CCCC(C(=O)c3cc(F)ccc3F)C2)s1 (configuration not stated)	0.1	i	i	i	i	-0.84	nt	nt	nt	nt
O=C(Nc1ccc(N2CCCCC2)c(Cl)c1)c1ccc2c(c1)OCCO2	-7.3	i	9*	i	i	-0.56	86.5*	0.464	98.0%*	120.5%*
O=C(Nc1ccccc1N1CCOCC1)c1ccccc1NS(=O)(=O)c1ccc(F)cc1	-15.2	i	i	i	i	0.05	nt	nt	nt	nt
CCC(C(=O)OCC(=O)Nc1cc(Cl)cc(Cl)c1)c1ccccc1 (configuration not stated)	-3.4	i	11*	i	i	0.03	114.5*	0.341*	113.7%*	52.5%*
